# Test results: ChEMBL document CHEMBL3425443, “Improved angiostatic activity of dasatinib by modulation with hydrophobic chains” (ACS Med Chem Lett, 2015)
# Test system: not listed separately
# Assay: Selectivity index, ratio of cytotoxic IC50 for HEK293 cells to antiangiogenic activity in chicken embryo chorioallantoic membrane model
# Conditions: not given
row,Compound,Selectivity Index
1,Cc1nc(Nc2ncc(C(=O)Nc3c(C)cccc3Cl)s2)cc(N2CCN(CCOC(=O)CCCC(=O)OCCC(F)(F)C(F)(F)C(F)(F)C(F)(F)C(F)(F)C(F)(F)C(F)(F)C(F)(F)F)CC2)n1,25

# Test system: Chorioallantoic membrane
# Assay: Antiangiogenic activity in chicken embryo chorioallantoic membrane model assessed as inhibition of vasculature formation at 20 uM, iv dosed for 3 consecutive days by FITC-dextran fluorescence angiography
# Type: functional, Gallus gallus
# Conditions: not given
row,Compound,inhibition (INH)
1,Cc1nc(Nc2ncc(C(=O)Nc3c(C)cccc3Cl)s2)cc(N2CCN(CCO)CC2)n1.O [DASATINIB],8%
2,Cc1nc(Nc2ncc(C(=O)Nc3c(C)cccc3Cl)s2)cc(N2CCN(CCOC(=O)CCCC(=O)OCCC(F)(F)C(F)(F)C(F)(F)C(F)(F)C(F)(F)C(F)(F)C(F)(F)C(F)(F)F)CC2)n1,45%
3,Cc1nc(Nc2ncc(C(=O)Nc3c(C)cccc3Cl)s2)cc(N2CCN(CCOC(=O)CCC(=O)OCCC(F)(F)C(F)(F)C(F)(F)C(F)(F)C(F)(F)C(F)(F)C(F)(F)C(F)(F)C(F)(F)C(F)(F)F)CC2)n1,18%

# Test system: not listed separately
# Assay: Cytotoxicity against human ECRF24 cells after 72 hrs by MTT assay
# Type: functional, cell-based
# Conditions: ECRF24, 72 h
# Procedure, shortened: (§1)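 Proliferation inhibition measured in human A2780 ovarian carcinoma, ECRF24 immortalized endothelial and HEK-293 embryonic kidney cells; IC50 values in μM reported as means ± SD.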
row,Compound,IC50
1,CCCCCCCCCCCCCCCCCCOC(=O)CCC(=O)OCCN1CCN(c2cc(Nc3ncc(C(=O)Nc4c(C)cccc4Cl)s3)nc(C)n2)CC1,105 µM
2,Cc1nc(Nc2ncc(C(=O)Nc3c(C)cccc3Cl)s2)cc(N2CCN(CCO)CC2)n1.O [DASATINIB],5.7 µM
3,Cc1nc(Nc2ncc(C(=O)Nc3c(C)cccc3Cl)s2)cc(N2CCN(CCOC(=O)CCCC(=O)OCCC(F)(F)C(F)(F)C(F)(F)C(F)(F)C(F)(F)C(F)(F)F)CC2)n1,> 500 µM
4,CCCCCCCCOC(=O)CCC(=O)OCCN1CCN(c2cc(Nc3ncc(C(=O)Nc4c(C)cccc4Cl)s3)nc(C)n2)CC1,7.8 µM
5,Cc1nc(Nc2ncc(C(=O)Nc3c(C)cccc3Cl)s2)cc(N2CCN(CCOC(=O)CCC(=O)OCCC(F)(F)C(F)(F)C(F)(F)C(F)(F)C(F)(F)C(F)(F)F)CC2)n1,122 µM
6,CCCCCCCCCCOC(=O)CCC(=O)OCCN1CCN(c2cc(Nc3ncc(C(=O)Nc4c(C)cccc4Cl)s3)nc(C)n2)CC1,30 µM
7,Cc1nc(Nc2ncc(C(=O)Nc3c(C)cccc3Cl)s2)cc(N2CCN(CCOC(=O)CCC(=O)OCCC(F)(F)C(F)(F)C(F)(F)C(F)(F)C(F)(F)C(F)(F)C(F)(F)C(F)(F)F)CC2)n1,96 µM
8,CCCCCCCCCCCCOC(=O)CCC(=O)OCCN1CCN(c2cc(Nc3ncc(C(=O)Nc4c(C)cccc4Cl)s3)nc(C)n2)CC1,27 µM
9,Cc1nc(Nc2ncc(C(=O)Nc3c(C)cccc3Cl)s2)cc(N2CCN(CCOC(=O)CCCC(=O)OCCC(F)(F)C(F)(F)C(F)(F)C(F)(F)C(F)(F)C(F)(F)C(F)(F)C(F)(F)C(F)(F)C(F)(F)F)CC2)n1,102 µM
10,CCCCCCCCCCCCCCCCCCOC(=O)CCCC(=O)OCCN1CCN(c2cc(Nc3ncc(C(=O)Nc4c(C)cccc4Cl)s3)nc(C)n2)CC1,101 µM
11,CCCCCCCCCCOC(=O)CCCC(=O)OCCN1CCN(c2cc(Nc3ncc(C(=O)Nc4c(C)cccc4Cl)s3)nc(C)n2)CC1,34 µM
12,CCCCCCCCCCCCOC(=O)CCCC(=O)OCCN1CCN(c2cc(Nc3ncc(C(=O)Nc4c(C)cccc4Cl)s3)nc(C)n2)CC1,135 µM
13,Cc1nc(Nc2ncc(C(=O)Nc3c(C)cccc3Cl)s2)cc(N2CCN(CCOC(=O)CCCC(=O)OCCC(F)(F)C(F)(F)C(F)(F)C(F)(F)C(F)(F)C(F)(F)C(F)(F)C(F)(F)F)CC2)n1,57 µM
14,CCCCCCCCOC(=O)CCCC(=O)OCCN1CCN(c2cc(Nc3ncc(C(=O)Nc4c(C)cccc4Cl)s3)nc(C)n2)CC1,18 µM
15,Cc1nc(Nc2ncc(C(=O)Nc3c(C)cccc3Cl)s2)cc(N2CCN(CCOC(=O)CCC(=O)OCCC(F)(F)C(F)(F)C(F)(F)C(F)(F)C(F)(F)C(F)(F)C(F)(F)C(F)(F)C(F)(F)C(F)(F)F)CC2)n1,24 µM

# Test system: not listed separately
# Assay: Angiostatic activity in human ECRF24 cells assessed as inhibition of cell migration at 50 uM after 7 hrs by laser scanner cytometry based wound closure assay
# Type: functional
# Conditions: ECRF24, 7 h
# Procedure, shortened: (§2)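 ECRF24 endothelial monolayers wounded, then incubated 7 h with compound across a concentration range; wound closure quantified to give migration inhibition. Error bars are standard error of the mean; significance set at p < 0.05 and p < 0.01.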
row,Compound,inhibition at 50 µM
1,Cc1nc(Nc2ncc(C(=O)Nc3c(C)cccc3Cl)s2)cc(N2CCN(CCO)CC2)n1.O [DASATINIB],65%
2,Cc1nc(Nc2ncc(C(=O)Nc3c(C)cccc3Cl)s2)cc(N2CCN(CCOC(=O)CCCC(=O)OCCC(F)(F)C(F)(F)C(F)(F)C(F)(F)C(F)(F)C(F)(F)C(F)(F)C(F)(F)F)CC2)n1,15%

# Test system: HEK293
# Assay: Cytotoxicity against human HEK293 cells after 72 hrs by MTT assay
# Type: cell-based
# Conditions: HEK293, 72 h
# Procedure, shortened: as §1
row,Compound,IC50
1,CCCCCCCCCCCCCCCCCCOC(=O)CCC(=O)OCCN1CCN(c2cc(Nc3ncc(C(=O)Nc4c(C)cccc4Cl)s3)nc(C)n2)CC1,> 500 µM
2,Cc1nc(Nc2ncc(C(=O)Nc3c(C)cccc3Cl)s2)cc(N2CCN(CCO)CC2)n1.O [DASATINIB],14.3 µM
3,Cc1nc(Nc2ncc(C(=O)Nc3c(C)cccc3Cl)s2)cc(N2CCN(CCOC(=O)CCCC(=O)OCCC(F)(F)C(F)(F)C(F)(F)C(F)(F)C(F)(F)C(F)(F)F)CC2)n1,> 500 µM
4,CCCCCCCCOC(=O)CCC(=O)OCCN1CCN(c2cc(Nc3ncc(C(=O)Nc4c(C)cccc4Cl)s3)nc(C)n2)CC1,52 µM
5,Cc1nc(Nc2ncc(C(=O)Nc3c(C)cccc3Cl)s2)cc(N2CCN(CCOC(=O)CCC(=O)OCCC(F)(F)C(F)(F)C(F)(F)C(F)(F)C(F)(F)C(F)(F)F)CC2)n1,58 µM
6,CCCCCCCCCCOC(=O)CCC(=O)OCCN1CCN(c2cc(Nc3ncc(C(=O)Nc4c(C)cccc4Cl)s3)nc(C)n2)CC1,46 µM
7,Cc1nc(Nc2ncc(C(=O)Nc3c(C)cccc3Cl)s2)cc(N2CCN(CCOC(=O)CCC(=O)OCCC(F)(F)C(F)(F)C(F)(F)C(F)(F)C(F)(F)C(F)(F)C(F)(F)C(F)(F)F)CC2)n1,> 500 µM
8,CCCCCCCCCCCCOC(=O)CCC(=O)OCCN1CCN(c2cc(Nc3ncc(C(=O)Nc4c(C)cccc4Cl)s3)nc(C)n2)CC1,> 500 µM
9,Cc1nc(Nc2ncc(C(=O)Nc3c(C)cccc3Cl)s2)cc(N2CCN(CCOC(=O)CCCC(=O)OCCC(F)(F)C(F)(F)C(F)(F)C(F)(F)C(F)(F)C(F)(F)C(F)(F)C(F)(F)C(F)(F)C(F)(F)F)CC2)n1,> 500 µM
10,CCCCCCCCCCCCCCCCCCOC(=O)CCCC(=O)OCCN1CCN(c2cc(Nc3ncc(C(=O)Nc4c(C)cccc4Cl)s3)nc(C)n2)CC1,> 500 µM
11,CCCCCCCCCCOC(=O)CCCC(=O)OCCN1CCN(c2cc(Nc3ncc(C(=O)Nc4c(C)cccc4Cl)s3)nc(C)n2)CC1,29 µM
12,CCCCCCCCCCCCOC(=O)CCCC(=O)OCCN1CCN(c2cc(Nc3ncc(C(=O)Nc4c(C)cccc4Cl)s3)nc(C)n2)CC1,> 500 µM
13,Cc1nc(Nc2ncc(C(=O)Nc3c(C)cccc3Cl)s2)cc(N2CCN(CCOC(=O)CCCC(=O)OCCC(F)(F)C(F)(F)C(F)(F)C(F)(F)C(F)(F)C(F)(F)C(F)(F)C(F)(F)F)CC2)n1,> 500 µM
14,CCCCCCCCOC(=O)CCCC(=O)OCCN1CCN(c2cc(Nc3ncc(C(=O)Nc4c(C)cccc4Cl)s3)nc(C)n2)CC1,18 µM
15,Cc1nc(Nc2ncc(C(=O)Nc3c(C)cccc3Cl)s2)cc(N2CCN(CCOC(=O)CCC(=O)OCCC(F)(F)C(F)(F)C(F)(F)C(F)(F)C(F)(F)C(F)(F)C(F)(F)C(F)(F)C(F)(F)C(F)(F)F)CC2)n1,> 500 µM

# Test system: ECRF24
# Assay: Angiostatic activity in human ECRF24 cells assessed as inhibition of cell migration after 7 hrs by laser scanner cytometry based wound closure assay
# Type: functional
# Conditions: not given
# Procedure, shortened: as §2
row,Compound,inhibition
1,Cc1nc(Nc2ncc(C(=O)Nc3c(C)cccc3Cl)s2)cc(N2CCN(CCO)CC2)n1.O [DASATINIB],Dose-dependent effect
2,Cc1nc(Nc2ncc(C(=O)Nc3c(C)cccc3Cl)s2)cc(N2CCN(CCOC(=O)CCCC(=O)OCCC(F)(F)C(F)(F)C(F)(F)C(F)(F)C(F)(F)C(F)(F)C(F)(F)C(F)(F)F)CC2)n1,Dose-dependent effect

# Test system: A2780
# Assay: Cytotoxicity against human A2780 cells after 72 hrs by MTT assay
# Type: functional, cell-based
# Conditions: A2780, 72 h
# Procedure, shortened: as §1
row,Compound,IC50
1,CCCCCCCCCCCCCCCCCCOC(=O)CCC(=O)OCCN1CCN(c2cc(Nc3ncc(C(=O)Nc4c(C)cccc4Cl)s3)nc(C)n2)CC1,108 µM
2,Cc1nc(Nc2ncc(C(=O)Nc3c(C)cccc3Cl)s2)cc(N2CCN(CCO)CC2)n1.O [DASATINIB],8.7 µM
3,Cc1nc(Nc2ncc(C(=O)Nc3c(C)cccc3Cl)s2)cc(N2CCN(CCOC(=O)CCCC(=O)OCCC(F)(F)C(F)(F)C(F)(F)C(F)(F)C(F)(F)C(F)(F)F)CC2)n1,28.3 µM
4,CCCCCCCCOC(=O)CCC(=O)OCCN1CCN(c2cc(Nc3ncc(C(=O)Nc4c(C)cccc4Cl)s3)nc(C)n2)CC1,10.6 µM
5,Cc1nc(Nc2ncc(C(=O)Nc3c(C)cccc3Cl)s2)cc(N2CCN(CCOC(=O)CCC(=O)OCCC(F)(F)C(F)(F)C(F)(F)C(F)(F)C(F)(F)C(F)(F)F)CC2)n1,130 µM
6,CCCCCCCCCCOC(=O)CCC(=O)OCCN1CCN(c2cc(Nc3ncc(C(=O)Nc4c(C)cccc4Cl)s3)nc(C)n2)CC1,22.5 µM
7,Cc1nc(Nc2ncc(C(=O)Nc3c(C)cccc3Cl)s2)cc(N2CCN(CCOC(=O)CCC(=O)OCCC(F)(F)C(F)(F)C(F)(F)C(F)(F)C(F)(F)C(F)(F)C(F)(F)C(F)(F)F)CC2)n1,118 µM
8,CCCCCCCCCCCCOC(=O)CCC(=O)OCCN1CCN(c2cc(Nc3ncc(C(=O)Nc4c(C)cccc4Cl)s3)nc(C)n2)CC1,45 µM
9,Cc1nc(Nc2ncc(C(=O)Nc3c(C)cccc3Cl)s2)cc(N2CCN(CCOC(=O)CCCC(=O)OCCC(F)(F)C(F)(F)C(F)(F)C(F)(F)C(F)(F)C(F)(F)C(F)(F)C(F)(F)C(F)(F)C(F)(F)F)CC2)n1,> 500 µM
10,CCCCCCCCCCCCCCCCCCOC(=O)CCCC(=O)OCCN1CCN(c2cc(Nc3ncc(C(=O)Nc4c(C)cccc4Cl)s3)nc(C)n2)CC1,125 µM
11,CCCCCCCCCCOC(=O)CCCC(=O)OCCN1CCN(c2cc(Nc3ncc(C(=O)Nc4c(C)cccc4Cl)s3)nc(C)n2)CC1,119 µM
12,CCCCCCCCCCCCOC(=O)CCCC(=O)OCCN1CCN(c2cc(Nc3ncc(C(=O)Nc4c(C)cccc4Cl)s3)nc(C)n2)CC1,53 µM
13,Cc1nc(Nc2ncc(C(=O)Nc3c(C)cccc3Cl)s2)cc(N2CCN(CCOC(=O)CCCC(=O)OCCC(F)(F)C(F)(F)C(F)(F)C(F)(F)C(F)(F)C(F)(F)C(F)(F)C(F)(F)F)CC2)n1,121 µM
14,CCCCCCCCOC(=O)CCCC(=O)OCCN1CCN(c2cc(Nc3ncc(C(=O)Nc4c(C)cccc4Cl)s3)nc(C)n2)CC1,12 µM
15,Cc1nc(Nc2ncc(C(=O)Nc3c(C)cccc3Cl)s2)cc(N2CCN(CCOC(=O)CCC(=O)OCCC(F)(F)C(F)(F)C(F)(F)C(F)(F)C(F)(F)C(F)(F)C(F)(F)C(F)(F)C(F)(F)C(F)(F)F)CC2)n1,90 µM
